Common to all, as to format: cell-based
The target in one experiment is T1, human M5 (Homo sapiens, UniProt P08912).
T1 sequence (P08912 1-532): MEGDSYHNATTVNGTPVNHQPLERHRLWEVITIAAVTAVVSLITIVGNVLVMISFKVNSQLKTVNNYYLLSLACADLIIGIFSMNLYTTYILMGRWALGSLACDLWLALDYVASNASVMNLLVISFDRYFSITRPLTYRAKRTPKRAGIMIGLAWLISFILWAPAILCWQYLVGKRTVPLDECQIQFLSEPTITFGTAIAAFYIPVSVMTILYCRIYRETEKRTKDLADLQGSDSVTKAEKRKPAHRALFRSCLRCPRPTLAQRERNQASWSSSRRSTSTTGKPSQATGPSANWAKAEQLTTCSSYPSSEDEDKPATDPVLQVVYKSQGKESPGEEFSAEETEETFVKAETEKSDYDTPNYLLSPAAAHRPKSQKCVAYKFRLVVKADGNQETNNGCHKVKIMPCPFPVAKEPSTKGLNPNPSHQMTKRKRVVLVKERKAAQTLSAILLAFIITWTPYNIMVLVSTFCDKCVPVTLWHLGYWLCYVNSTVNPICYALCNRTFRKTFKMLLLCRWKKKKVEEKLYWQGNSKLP
The experiment is described as follows: calcium mobilization assay, hM5-CHO cells, FDSS7000. Put shortly: (§1)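 CHO cells stably expressing human or rat M5 were grown in Ham's F-12 with 10% FBS, 20 mM HEPES and 500 μg/mL G418 (37 °C, 5% CO2), then plated at 20 000 cells/well without G418 the day before. Cells were loaded with 1.15 μM Fluo-4 AM for 45 min at 37 °C in HBSS, 20 mM HEPES and 2.5 mM probenecid. Test compound was given as a 10-point 1:3 series from 30 μM final for 2.5 min, then ACh EC20 for 1 min, with calcium read on FDSS7000. EC50 and efficacy came from a four-parameter logistic fit.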
For orientation: Calcium flux is commonly read through the fluorescence of an indicator in the cells.

For the next experiment, the target named is T2, rat M5 (Rattus norvegicus, UniProt P08911).
T2 sequence (P08911 1-531): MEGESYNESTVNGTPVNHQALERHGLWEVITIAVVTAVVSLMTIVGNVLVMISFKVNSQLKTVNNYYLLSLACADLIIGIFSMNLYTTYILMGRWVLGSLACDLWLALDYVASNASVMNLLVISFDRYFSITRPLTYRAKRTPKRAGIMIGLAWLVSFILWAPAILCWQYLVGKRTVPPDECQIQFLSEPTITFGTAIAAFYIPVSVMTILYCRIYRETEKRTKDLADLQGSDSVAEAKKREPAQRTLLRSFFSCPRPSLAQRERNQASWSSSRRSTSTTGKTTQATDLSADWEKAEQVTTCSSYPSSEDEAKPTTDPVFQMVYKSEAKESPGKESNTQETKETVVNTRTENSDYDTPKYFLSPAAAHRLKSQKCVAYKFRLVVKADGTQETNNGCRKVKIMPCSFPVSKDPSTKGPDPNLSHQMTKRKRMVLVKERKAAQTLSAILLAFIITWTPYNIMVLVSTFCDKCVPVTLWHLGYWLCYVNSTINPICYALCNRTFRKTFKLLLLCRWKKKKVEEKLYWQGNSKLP
The experiment can be described thus: calcium mobilization assay, rM5-CHO cells, FDSS7000. Particulars: PAM, functional calcium assay, n = 3. An outline of the steps:
as §1

The target in the next experiment is T3, rat M1 (Rattus norvegicus, UniProt P08482).
T3 sequence (P08482 1-460): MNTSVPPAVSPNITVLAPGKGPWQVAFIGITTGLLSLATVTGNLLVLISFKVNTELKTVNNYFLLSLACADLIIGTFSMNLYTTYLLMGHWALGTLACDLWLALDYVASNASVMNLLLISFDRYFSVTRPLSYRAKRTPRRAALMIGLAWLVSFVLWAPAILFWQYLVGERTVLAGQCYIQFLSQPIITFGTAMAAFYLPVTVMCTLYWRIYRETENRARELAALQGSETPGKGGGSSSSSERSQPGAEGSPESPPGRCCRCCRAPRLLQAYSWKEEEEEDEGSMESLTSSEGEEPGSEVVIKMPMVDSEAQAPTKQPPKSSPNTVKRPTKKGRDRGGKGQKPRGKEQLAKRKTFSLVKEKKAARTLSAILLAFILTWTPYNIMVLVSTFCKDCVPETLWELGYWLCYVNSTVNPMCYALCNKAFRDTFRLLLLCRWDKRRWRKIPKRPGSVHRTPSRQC
The experiment is described as follows: mAChR selectivity, PAM activity at rat M1.

A further experiment concerns the target T4, rat M2 (Rattus norvegicus, UniProt P10980).
T4 sequence (P10980 1-466): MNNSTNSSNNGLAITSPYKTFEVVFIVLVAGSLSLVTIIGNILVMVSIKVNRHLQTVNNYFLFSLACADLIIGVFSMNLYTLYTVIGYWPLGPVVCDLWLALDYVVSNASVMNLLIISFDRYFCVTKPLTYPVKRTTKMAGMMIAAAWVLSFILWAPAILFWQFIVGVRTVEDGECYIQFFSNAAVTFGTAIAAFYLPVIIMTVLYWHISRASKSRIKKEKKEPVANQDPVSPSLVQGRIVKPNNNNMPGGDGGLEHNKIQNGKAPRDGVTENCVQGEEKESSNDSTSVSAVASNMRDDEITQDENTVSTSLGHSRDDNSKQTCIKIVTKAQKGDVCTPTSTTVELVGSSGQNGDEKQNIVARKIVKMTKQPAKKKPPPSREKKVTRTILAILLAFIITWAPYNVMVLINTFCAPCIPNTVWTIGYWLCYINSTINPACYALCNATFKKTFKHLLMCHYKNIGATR
The experiment is described as follows: mAChR selectivity, PAM activity at rat M2. The conditions noted are these: result in words.

The target of the next experiment is T5, rat M4 (Rattus norvegicus, UniProt P08485).
T5 sequence (P08485 1-478): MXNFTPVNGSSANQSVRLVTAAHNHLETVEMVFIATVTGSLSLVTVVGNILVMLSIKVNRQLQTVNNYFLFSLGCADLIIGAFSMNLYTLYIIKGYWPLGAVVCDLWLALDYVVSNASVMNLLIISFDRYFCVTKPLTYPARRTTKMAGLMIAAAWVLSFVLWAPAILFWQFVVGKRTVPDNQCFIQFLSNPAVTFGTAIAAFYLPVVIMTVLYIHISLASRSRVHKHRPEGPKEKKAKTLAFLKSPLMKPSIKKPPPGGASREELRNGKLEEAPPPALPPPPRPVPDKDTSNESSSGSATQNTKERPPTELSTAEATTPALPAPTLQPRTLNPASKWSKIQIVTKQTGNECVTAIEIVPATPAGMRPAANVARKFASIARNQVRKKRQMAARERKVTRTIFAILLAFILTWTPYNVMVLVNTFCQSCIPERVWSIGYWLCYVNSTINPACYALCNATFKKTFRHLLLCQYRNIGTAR
The experiment is described as follows: mAChR selectivity, PAM activity at rat M4.

[1] abbreviates: PAM, functional calcium assay, n = 3.

SMILES strings stand for the structures. Several values for one entry are separate records, joined by “and”; a condition that tells them apart may be missing. Identical values can stand only once. Where only a bound is given, the exact number is not on record here.

The EC50 is the midpoint of the concentration-response curve. Regarding `CCCN(C(=O)C1CCN(S(=O)(=O)c2ccc3[nH]ncc3c2)CC1)[C@@H]1CCc2c(F)cccc21` [Compound 18g], at human M5 (setting [1]), the “hM5 % ACh Max” value is 74 % ACh Max and 74±6 % ACh Max. Besides, the “hM5 pEC50 ± SEM” value at human M5 (setting [1]) is on record as 7.46±0.15. Moreover, at human M5 (hM5), the “increase in M5 PAM potency relative to 18a” value is above 10 fold. Besides, the EC50 at human M5 (read-out: hM5 EC50, PAM, functional calcium assay, n = 3) turned out to be 41 nM; on rat M5 (read-out: rM5 EC50), 74 nM; on rat M1 (read-out: rat M1 EC50), 904 nM; at rat M4 (read-out: rat M4 EC50) it was 3910 nM. Further, the “rM5 % ACh Max” value at rat M5 was 76 % ACh Max and 76 ± 7 % ACh Max. The “rM5 pEC50 ± SEM” value at rat M5 came out at 7.13 ± 0.04. In addition, on rat M1, the “rat M1 % ACh Max” value was 69 % ACh Max. Further, the “rat M2 PAM activity” value on rat M2 is “inactive”. The “rat M4 % ACh Max” value on rat M4 came out at 49 % ACh Max.

The values above are taken from publication PMC6104635 (ACS chemical neuroscience, 2018).
